Legend:
[1] = target: T1, 5-hydroxytryptamine receptor 1A (Rattus norvegicus, UniProt P19327); test: (§1) Inhibitory activity against 5-hydroxytryptamine 1A receptor of rat hippocampal tissue using [3H]OH-DPAT as radioligand.
T1 sequence (P19327 whole entry): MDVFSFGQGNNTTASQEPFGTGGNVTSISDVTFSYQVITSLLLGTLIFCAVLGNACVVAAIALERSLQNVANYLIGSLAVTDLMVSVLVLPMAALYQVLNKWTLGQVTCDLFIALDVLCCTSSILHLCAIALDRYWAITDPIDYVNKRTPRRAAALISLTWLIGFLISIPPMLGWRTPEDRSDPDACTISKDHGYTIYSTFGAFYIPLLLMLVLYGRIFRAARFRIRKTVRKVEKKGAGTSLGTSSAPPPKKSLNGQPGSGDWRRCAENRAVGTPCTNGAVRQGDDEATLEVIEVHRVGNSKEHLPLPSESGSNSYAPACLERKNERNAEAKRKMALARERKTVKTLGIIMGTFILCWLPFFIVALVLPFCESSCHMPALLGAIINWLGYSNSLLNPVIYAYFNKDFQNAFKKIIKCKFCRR

[2] = target: T2, 5-hydroxytryptamine receptor 1B (Rattus norvegicus, UniProt P28564); test: (§2) Inhibitory activity against 5-hydroxytryptamine 1B receptor of rat striatal membrane homogenate using [3H]5-HT as the radioligand.
T2 sequence (P28564 whole entry): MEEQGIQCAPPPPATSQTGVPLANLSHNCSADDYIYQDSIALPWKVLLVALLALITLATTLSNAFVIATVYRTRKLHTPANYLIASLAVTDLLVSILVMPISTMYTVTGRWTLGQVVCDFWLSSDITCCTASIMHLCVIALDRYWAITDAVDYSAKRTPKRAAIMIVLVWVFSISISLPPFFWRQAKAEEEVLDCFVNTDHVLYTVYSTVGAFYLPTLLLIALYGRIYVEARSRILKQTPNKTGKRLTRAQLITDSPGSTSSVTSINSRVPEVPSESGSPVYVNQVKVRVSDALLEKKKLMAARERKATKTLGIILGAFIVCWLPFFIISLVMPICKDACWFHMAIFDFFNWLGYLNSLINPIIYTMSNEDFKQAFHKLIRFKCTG

Adrenergic receptor beta = Adrenergic receptor beta (Rattus norvegicus, UniProt P18090+P10608+P26255); test: Inhibitory activity against beta adrenergic receptor of rat frontal cortex homogenate using (1.0 nM) [3H]- dihydroalprenolol; type: tissue-based
[3] = target: T1, 5-hydroxytryptamine receptor 1A; test: as §1; type: tissue-based, Hippocampus
Procedure, shortened: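 Rat hippocampal membranes (4 mg wet weight), washed and preincubated 15 min at 37 °C, in 50 mM Tris HCl with 0.5 mM Na₂EDTA, 10 mM MgSO₄, 10 μM pargyline and 0.1% ascorbate. 0.1 nM [³H]8-OH-DPAT, 1 μM 8-OH-DPAT for nonspecific binding. Eleven competitor concentrations, at least triplicate. Incubated 30 min at 37 °C, then filtered over glass fiber. Ki reported.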

[4] = target: T2, 5-hydroxytryptamine receptor 1B; test: as §2; remark: listed apart in the source
Procedure, shortened: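 Competition binding on washed rat striatal membrane homogenate (8 mg) with 2.0 nM [³H]5-HT. 10⁻⁷ M 8-OH-DPAT and mesulergine block 5-HT1A and 5-HT1C sites; 10⁻⁶ M 5-HT defines nonspecific binding. Buffer: 50 mM Tris HCl, EDTA, MgSO₄, 10 μM pargyline, 0.1% ascorbate. Eleven concentrations, at least triplicate. 37 °C for 30 min, then glass-fiber filtration. Ki given.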

Row | Ki [1] [nM] | Ki [2] [nM] | Ki (Adrenergic receptor beta) [nM] | Ki [3] [nM] | Ki [4] [nM] | Structure (SMILES)
1 | 4850 | > 10000 | – | – | – | CN(C)CCCOc1ccccc1
2 | 400 | 1000 | – | – | – | CN(C)CCCCOc1cccc2ccccc12
3 | 345 | 1000 | 2400 | – | – | CN(C)CCCOc1cccc2ccccc12
4 | 3300 | 3100 | – | – | – | CNCCCOc1ccccc1
5 | 95 | – | – | – | – | CN(CCOc1cccc2ccccc12)Cc1ccccc1
6 | 3000 | > 10000 | – | – | – | COc1ccccc1OCCCN(C)C
7 | – | – | – | 3530 | – | CCCCN(CC)CCC(=O)c1cccc2ccccc12
8 | 225 | 5650 | 8300 | – | – | CCCCN(CCCC)CCCOc1cccc2ccccc12
9 | 60 | – | – | – | – | NCCOc1cccc2ccccc12
10 | – | – | – | 1320 | 8000 | CCCN(CCC)CC(O)COc1cccc2ccccc12 (centres undefined)

The next lines start with the molecule.

Row | Structure (SMILES) | Ki [1] [nM] | Ki [2] [nM] | Ki (Adrenergic receptor beta) [nM] | Ki [3] [nM] | Ki [4] [nM]
11 | CCCCN(CC)CCOc1cccc2ccccc12 | 39 | 1100 | 5000 | – | –
12 | CN(C)CCOc1cccc2ccccc12 | 80 | 1500 | 4500 | – | –
13 | CN(C)CCCNc1ccccc1 | > 25000 | > 10000 | – | – | –
14 | CCCN(C)CCOc1cccc2ccccc12 | 45 | 1800 | 5300 | – | –
15 | CN(C)Cc1cccc2ccccc12 | – | – | – | 3420 | –
16 | CCCN(CCC)CCCOc1ccccc1 | 2750 | > 10000 | – | – | –
17 | CCCCN(CC)CCCc1cccc2ccccc12 | – | – | – | 300 | –
18 | CN(C)CCCOc1ccccc1O | 4900 | > 10000 | – | – | –
19 | CCCCN(CCCC)CCOc1cccc2ccccc12 | 150 | 9000 | > 10000 | – | –
20 | CCCN(CCC)CCCOc1cccc2ccccc12 | 450 | 6100 | – | – | –
21 | CCCCN(CC)CCCC1CCCc2ccccc21 (centres undefined) | – | – | – | 540 | –
22 | CN(C)CCCCc1ccccc1 | – | – | – | 5000 | > 10000

Source: ChEMBL document CHEMBL1124632 (J Med Chem, 1989)
